Assay results as given in the array DNA melting data of Ke et al. (doi:10.1101/2024.01.08.574731).

Tests used:
[1] = melting temperature; fluorescence melt of hairpins on a sequencing array, two-state fit, raised by 9.35 °C to match UV melts; conditions: sodium 0.088 M
How it was run: (§1)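 Melting temperature and folding enthalpy were derived from bootstrapped two-state fits. The fitted temperatures were raised by 9.35 °C to agree with UV melts, and four replicates were combined by inverse variance. The underlying data were Cy3 fluorescence images of library hairpins, with annealed Cy3 and quencher oligos, on a sequenced MiSeq flow cell in 50 mM Na-HEPES pH 8.0, 25 mM NaCl, taken in 2.5 °C steps up to 60 °C, normalised to pre-quench Cy3 and to control constructs.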

[2] = folding enthalpy; higher = less favourable; fluorescence melt of hairpins on a sequencing array, two-state fit; conditions: sodium 0.088 M
How it was run: as §1

Sequence	Tm [1] [°C]	folding enthalpy [2] [kcal/mol]
GCTTTACGAAAGTAAGC (((.(((....))))))	46.2	-22.7
GCTTTAGCGAAAGCTAGC (((..(((....))))))	42.3	-8.44
GCTTTAGGAAACTAAAGC (((((((....)))))))	54.4	-39.1
GCTTTAGGAAACTAAGGC ((.((((....)))).))	37	-27.7
GCTTTCCCGAAAGGGAGC (((..(((....))))))	34.3	-10.2
GCTTTCGAAAGAAACAGC ((((((....)))..)))	32.8	-16.3
GCTTTCGAAAGAAGAAGC ((((((....)))..)))	32.1	-22.2
GCTTTCGAAAGAAGAGC ((((((....))).)))	37.3	-17.5
GCTTTCGAAAGAAGCAGC ((((((....)))..)))	35.4	-12.9
GCTTTCGAAAGAAGGAGC ((((((....)))..)))	31.5	-17.8
GCTTTCGGAAACGAAAAC (.(((((....))))).)	36.4	-22.4
GCTTTCGGAAACGGAAGC ((((.((....)).))))	53.2	-39.8
GCTTTGCGAAAGCACAGC (((.(((....))).)))	50.7	-47.5
GCTTTGCGAAAGCACTGC ((..(((....)))..))	43	-17.5
GCTTTGCGAAAGCAGTGC ((..(((....)))..))	38.4	-13.8
GCTTTGCGAAAGCATGGC ((..(((....)))..))	49.5	-16.7
GCTTTGCGAAAGCCCAGC (((..((....))..)))	31.5	-14.1
GCTTTGCGAAAGCGAAGC ((((.((....)).))))	66.2	-37.2
GCTTTGCGAAAGCGACGC ((.(.((....)).).))	47.6	-15.2
GCTTTGCGAAAGCTAGGC ((.(.((....)).).))	44.7	-15.7
GCTTTGCGAAAGCTATGC ((.(.((....)).).))	45.6	-12.6
GCTTTGGGAAACTAAAGC (((((.(....).)))))	44.3	-27.4
GCTTTGTCGAAAGACAGC (((..(((....))))))	35.3	-12

Sequence	Tm [1] [°C]	folding enthalpy [2] [kcal/mol]
GCTTTTCGAAAGAAAGC (((.(((....))))))	44.5	-25.1
GCTTTTCGAAAGAATAGC (((.(((....))).)))	44	-29.3
GCTTTTGGAAACAAAAAC (.(((((....))))).)	26.6	-13.2
GCTTTTGGAAACAAGAGC (((.(((....))).)))	41	-20
GCTTTTTCGAAAGAAAGC (((..(((....))))))	34.4	-17.7
GGAAAACCGAAAGGTTCC (((..(((....))))))	35.8	-13.8
GGAAACACGAAAGTGTCC (((..(((....))))))	36.5	-12.6
GGAAACCGAAAGGTGTCC (((.(((....))).)))	52.4	-31.1
GGAAACGCGAAAGCGTCC (((..(((....))))))	39.1	-9.21
GGAAAGCCGAAAGGCTCC (((..(((....))))))	42.2	-11.2
GGAAAGGCGAAAGCCTCC (((..(((....))))))	41.3	-10.6
GGAACAGGAAACTGTTCC (((((((....)))))))	60.6	-35.9
GGAACCGAAAGGTATCC ((((((....))).)))	40.8	-18.2
GGAACCGAAAGGTCTCC ((((((....))).)))	44.7	-22.1
GGAACCGAAAGGTTTCC ((((((....))).)))	53.8	-18.5
GGAACCGGAAACGGTCCC ((.((((....)))).))	52.9	-19.7
GGAACGGAAACGTTCC ((((((....))))))	64.2	-40.4
GGAACTCCGAAAGGATCC (((..(((....))))))	27	-7.77
GGAAGACGAAAGTCCTCC (((.(((....))).)))	43	-21.4
GGAAGAGGAAACTCTTCC (((((((....)))))))	58.2	-42.1
GGAAGATCGAAAGATTCC (((..(((....))))))	29.8	-13.4
GGAAGCCGAAAGGCTCC (((.(((....))))))	56	-15.7
